Experimental data of several laboratories.
Compare with care: the assays were run in different laboratories. ≈ marks a conversion by molar mass, not a printed value.
Organism: Escherichia coli

Compound	assay	test system	conditions	measurement	result
Cc1ccc(S(=O)(=O)Oc2cccc3cccnc23)cc1	microbial growth, broth dilution	ATCC25922	–	IC50	133 mg/L
CC(C)Oc1c(NC(=O)c2ccc(NC(=O)[C@H](CC(N)=O)NC(=O)c3ccc(-c4nn[nH]c4-c4ccc(C#N)cc4)cc3)cc2)ccc(C(=O)Nc2ccc(C(=O)O)cc2)c1O	microbial growth	DSM1116	–	MIC	> 64 mg/L
N=C(N)c1ccccc1OCCCCCOc1ccccc1C(=N)N	microbial growth	BW25113	–	MIC	> 200 mg/L
Cc1c(NC(=O)CC2=NC(=O)CS2)c(=O)n(-c2ccccc2)n1C	microbial killing, broth dilution	–	–	MBC	0.5 mg/L (≈ 1.45 µM)
C[C@H]1COc2c(N3CCN(C)CC3)c(F)cc3c(=O)c(C(=O)O)cn1c23	microbial growth	ATCC25922	–	MIC	0.04 mg/L (≈ 0.111 µM)
Cc1sc(C)c(-c2ccc(O)c(O)c2)c1Br	microbial growth	AS19	10 h	IC50	10.8 µM
Cc1ccc(-n2cc(COc3cc(C(C)C)ccc3C)nn2)cc1	microbial growth, broth dilution	ATCC25922	–	IC50	289 mg/L
Cc1cc(N)c2ccccc2[n+]1CCCCCCCCCC[n+]1c(C)cc(N)c2ccccc21	microbial growth, disc diffusion	–	50 µg/disc	inhibition zone	0 mm
COc1cc(C=Cc2cc(-c3ccc(N(C)C)cc3)nc(O)n2)ccc1O	microbial growth, disc diffusion	ATCC25922	250 µg/mL	inhibition zone	6 mm
CSc1ccc(-c2nc3ccc(C)cc3[nH]2)cc1	microbial growth, broth dilution	ATCC25922	–	MIC	32 mg/L (≈ 126 µM)
Cc1ccc(C(C)C)cc1O	microbial growth, broth dilution	ATCC25922	–	IC50	96.2 mg/L
CCCC(=O)Oc1c(C)c(O)c(C(=O)/C=C/c2ccccc2)c(OC)c1C	microbial killing, broth dilution	ATCC25922	–	MBC	> 5000 mg/L
Oc1cccc(-c2nc3ccccc3[nH]2)c1	microbial growth, broth dilution	ATCC25922	–	MIC	64 mg/L (≈ 304 µM)
COc1cc(C=CC(=O)CC(c2ccc(N(C)C)cc2)n2ccnc2)ccc1O (stereo not drawn)	microbial growth, disc diffusion	ATCC25922	250 µg/mL	inhibition zone	8 mm
Clc1ccc(-n2cc(COc3cccc4cccnc34)nn2)cc1	microbial growth, broth dilution	ATCC25922	–	IC50	470 mg/L
O=C(N[C@H](CO)[C@H](O)c1ccc([N+](=O)[O-])cc1)C(Cl)Cl	microbial growth	ATCC35218	–	MIC90	0.98 mg/L (≈ 3.03 µM)
Cc1ccc(C(C)C)cc1OCc1cn(-c2ccc(Cl)cc2)nn1	microbial growth, broth dilution	ATCC25922	–	IC50	655 mg/L
CC(C)Oc1c(NC(=O)c2ccc(NC(=O)[C@H](CC(N)=O)NC(=O)c3ccc(NC(=O)C(C)Oc4ccc(C#N)cc4)cc3)cc2)ccc(C(=O)Nc2ccc(C(=O)O)cc2)c1O (stereo partly drawn)	microbial growth	DSM1116	–	MIC	0.06 mg/L (≈ 0.0701 µM)
C#CCCCCCCCCC=CCC(O)CC(O)CO (stereo not drawn)	microbial growth, broth dilution	ATCC35218	–	IC50	> 200 mg/L
O=C(O)c1cn(C2CC2)c2cc(N3CCNCC3)c(F)cc2c1=O	microbial growth, disc diffusion	–	100 µg/mL, 24 h	inhibition zone	17 mm
N=C(N)c1ccccc1OCc1cccc(COc2ccccc2C(=N)N)c1	microbial growth	BW25113	–	MIC	> 200 mg/L
CC1(C)SC2C(NC(=O)C(NC(=O)C3=C(O)C4CCCN4C3=O)c3ccccc3)C(=O)N2C1C(=O)O (stereo not drawn)	microbial growth, well diffusion	BW25113	200 µM	inhibition zone	11 mm
O=C(N/N=C/c1ccc([N+](=O)[O-])o1)c1ccc(O)cc1	microbial growth	ATCC 8739, ATCC8739	–	MIC90	> 1000 mg/L

Compound	assay	test system	conditions	measurement	result
CC(C)Oc1c(NC(=O)c2ccc(NC(=O)[C@H](CC(N)=O)NC(=O)c3ccc(CNC(=O)c4ccc(C#N)cc4)cc3)cc2)ccc(C(=O)Nc2ccc(C(=O)O)cc2)c1O	microbial growth	DSM1116	–	MIC	> 64 mg/L
Fc1ccc(-n2cc(COc3cccc4cccnc34)nn2)cc1	microbial growth, broth dilution	ATCC25922	–	IC50	405 mg/L
Fc1ccc(-c2nc3ccccc3[nH]2)cc1	microbial growth, broth dilution	ATCC25922	–	MIC	256 mg/L (≈ 1210 µM)
O=S(=O)(Oc1cccc2cccnc12)c1cccs1	microbial growth, broth dilution	ATCC25922	–	IC50	165 mg/L
C=CCn1c(-c2ccc(Cl)cc2)nc2ccccc21	microbial growth, broth dilution	ATCC25922	–	MIC	64 mg/L (≈ 238 µM)
O=c1cccccc1Sc1cccccc1=O	microbial growth, broth dilution	ATCC35218	–	MIC80	13.2 µM (≈ 3.2 µg/mL)
COc1ccc(-c2nc3ccccc3n2Cc2ccccc2)cc1OC	microbial growth, broth dilution	ATCC25922	–	MIC	64 mg/L (≈ 186 µM)
CC1(C)SC2C(NC(=O)C(NC(=O)C3=C(O)C(Cc4ccccc4)NC3=O)c3ccccc3)C(=O)N2C1C(=O)O (stereo not drawn)	microbial growth, well diffusion	BW25113	200 µM	inhibition zone	12 mm
COc1c(N2C[C@@H]3CCCN[C@@H]3C2)c(F)cc2c(=O)c(C(=O)O)cn(C3CC3)c12	microbial growth	ATCC35218	–	MIC90	0.06 mg/L (≈ 0.149 µM)
CC(C)c1cccc(=O)c(O)c1	microbial growth, broth dilution	ATCC35218	–	MIC80	44.4 µM (≈ 7.29 µg/mL)
COc1cc(C=CC(=O)CC(c2ccc([N+](=O)[O-])cc2)n2ccnc2)ccc1O (stereo not drawn)	microbial growth, disc diffusion	ATCC25922	500 µg/mL	inhibition zone	10.3 mm
c1ccc(-n2cc(COc3cccc4cccnc34)nn2)cc1	microbial growth, broth dilution	ATCC25922	–	IC50	408 mg/L
N=C(N)c1cccc(OCc2cccc(COc3cccc(C(=N)N)c3)c2)c1	microbial growth	BW25113	–	MIC	> 200 mg/L
CC[C@H](C)[C@H](NC(=O)OCC1c2ccccc2-c2ccccc21)C(=O)Sc1cccccc1=O	microbial growth, broth dilution	ATCC35218	–	MIC80	> 100 µM
COc1c(C)c(O)c(C)c(O)c1C(=O)/C=C/c1ccccc1	microbial killing, broth dilution	ATCC25922	–	MBC	> 5000 mg/L
C[C@H]1NCc2cc(-c3ccc4c(=O)c(C(=O)O)cn(C5CC5)c4c3OC(F)F)ccc21	microbial growth, broth dilution	–	–	MIC50	≤ 0.03 mg/L
Cc1ccc2nc(-c3ccc(F)cc3)[nH]c2c1	microbial growth, broth dilution	ATCC25922	–	MIC	64 mg/L (≈ 283 µM)
CCN1CCN(C(=O)N[C@@H](C(=O)N[C@@H]2C(=O)N3[C@@H]2SC(C)(C)[C@@H]3C(=O)O)c2ccccc2)C(=O)C1=O	microbial growth, well diffusion	BW25113	200 µM	inhibition zone	19 mm
CCCCCC(=O)Oc1c(C)c(O)c(C(=O)/C=C/c2ccccc2)c(OC)c1C	microbial killing, broth dilution	ATCC25922	–	MBC	> 5000 mg/L
N=C(N)c1ccc(OCc2ccccc2COc2ccc(C(=N)N)cc2)cc1	microbial growth, broth dilution	ATCC25922	–	MIC	> 200 mg/L
COc1c(C)c(OCc2ccccc2)c(C)c(O)c1C(=O)/C=C/c1ccccc1	microbial killing, broth dilution	ATCC25922	–	MBC	> 5000 mg/L
N=C(N)c1ccc(OCc2ccc3ccc(COc4ccc(C(=N)N)cc4)cc3c2)cc1	microbial growth	BW25113	–	MIC	≥ 200 mg/L
